Consider 14 compounds from ChEMBL document CHEMBL1133745, “Indeno[1,2-b]pyrazin-2,3-diones: a new class of antagonists at the glycine site of the NMDA receptor with potent in vivo activity” (J Med Chem, 2000).

In assay [1] the target is Glutamate receptor ionotropic, AMPA (Rattus norvegicus, UniProt P19490+P19491+P19492+P19493). The experiment in a line: Displacement of [3H]-AMPA from Ionotropic glutamate receptor AMPA of rat cortical membranes. It is filed as cell membranes, Membrane.
In assay [2] the test system is Mus musculus. The experiment in a line: Compound was tested in vivo (intra peritoneally) in the mouse maximal electroshock convulsion test. It is filed as functional. The method, boiled down:
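CD1 mice (Charles River); tonic convulsions induced by maximal electroshock. Most compounds tested in a single run; test variability estimated at about 12%.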

For a further assay, the target named is Glutamate NMDA receptor. The experiment in a line: Displacement of [3H]dichlorokynurenate ([3H]-DCKA) from N-methyl-D-aspartate glutamate receptor 1 in rat cortical membranes. Type of assay: cell membranes, Membrane.
The test system of assay [3] is Mus musculus. The experiment in a line: Compound was tested in vivo (intravenously) activity in the mouse maximal electroshock convulsion test. Type of assay: functional. The note with it: iv.
Assay [4] concerns Mus musculus. The experiment in a line: Compound was tested in vivo (intraperitoneally) with probenecid in the mouse maximal electroshock convulsion test.
Assay [5] relates to Mus musculus. The experiment in a line: Compound was tested in vivo (intra peritoneally) with probenecid in the mouse maximal electroshock convulsion test. It is filed as functional. The method, boiled down: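 Maximal electroshock in CD1 mice, scoring tonic convulsions. Animals were pretreated with probenecid 200 mg/kg ip, and the compound was given ip 30 min before shock. ED50 in mg/kg ip.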

pIC50: −log10 of the molar value.

Take `O=c1[nH]c2cc(Cl)c(Cl)c([N+](=O)[O-])c2[nH]c1=O` [LICOSTINEL]: the pIC50 was 6.12 in assay [1] and 8.40 at Glutamate NMDA receptor. In addition, in the assay on Mus musculus [2] (Mus musculus, read-out: ED50), the ED50 was 22.5 mg/kg.
Take `CC1(CC(=O)O)c2ccc(Cl)c(Cl)c2-c2nc(O)c(O)nc21` (stereo not drawn): the results for the pIC50 (in assay [1]; on Glutamate NMDA receptor) were under 5.00 and 5.59, respectively. For the same compound, the ED50 in the assay on Mus musculus [2] (Mus musculus, read-out: ED50) was over 80 mg/kg.
Regarding `CC1(CC(=O)O)c2ccc(F)cc2-c2nc(O)c(O)nc21` (stereo not drawn), the values for the pIC50 (in assay [1]; on Glutamate NMDA receptor) were 5.89 and 7.82, respectively. Further, in the assay on Mus musculus [2] (Mus musculus, read-out: ED50), the ED50 was over 80 mg/kg.
In the case of `CC1(CC(=O)O)c2nc(O)c(O)nc2-c2cc(Cl)cc(Cl)c21` (stereo not drawn), the pIC50 in assay [1] is 6.73; on Glutamate NMDA receptor it was 7.62. For the same compound, the ED50 in the assay with Mus musculus [2] (Mus musculus, read-out: ED50) is over 80 mg/kg.
For `CCCC1(CC(=O)O)c2ccc(Cl)cc2-c2nc(O)c(O)nc21` (stereo not drawn), the pIC50 in assay [1] is 5.15; on Glutamate NMDA receptor it was 7.68. In the assay on Mus musculus [2] (Mus musculus, read-out: ED50), the ED50 was 1.8 mg/kg.
Regarding `O=C(O)C1Nc2cc(Cl)cc(Cl)c2S(=O)(=O)N1Cc1cccc(Br)c1` (stereo not drawn), the pIC50 in assay [1] was under 5.00; at Glutamate NMDA receptor it was 8.08.
Regarding `CC1(CC(=O)O)c2nc(O)c(O)nc2-c2cccc(Cl)c21` (stereo not drawn), the pIC50 in assay [1] is 6.37; on Glutamate NMDA receptor, 7.10. Moreover, in the assay on Mus musculus [2] (Mus musculus, read-out: ED50), the ED50 worked out at 80 mg/kg.
In the case of `CC1(CC(=O)O)c2ccc(Cl)cc2-c2nc(O)c(O)nc21` (single isomer, unassigned; (-)), the pIC50 in assay [1] was 5.00; on Glutamate NMDA receptor it was 8.30. For the same compound, the values for the ED50 in the assay with Mus musculus [2] and in the assay with Mus musculus [3] were 4.5 mg/kg and 2 mg/kg, respectively.
Consider `Cc1ccc2c(c1)-c1nc(O)c(O)nc1C2(C)CC(=O)O` (stereo not drawn), for which the results for the pIC50 (in assay [1]; on Glutamate NMDA receptor) were 5.35 and 7.92, respectively. In addition, the ED50 in the assay on Mus musculus [2] (Mus musculus, read-out: ED50) was 23 mg/kg.
Consider `CC1(CC(=O)O)c2ccc(Cl)cc2-c2nc(O)c(O)nc21` (stereo in doubt; 10i), for which the pIC50 in assay [1] is 5.68; on Glutamate NMDA receptor, 7.55. Further, the ED50 in the assay on Mus musculus [2] was 6.8 mg/kg; in the assay on Mus musculus [4], 1.8 mg/kg.
With `CC1(CC(=O)O)c2ccc(OC(F)(F)F)cc2-c2nc(O)c(O)nc21` (stereo not drawn), the pIC50 in assay [1] was under 5.00; on Glutamate NMDA receptor, 5.37.
With `CC1(CC(=O)O)c2cc(Cl)c(Cl)cc2-c2nc(O)c(O)nc21` (stereo not drawn), the values for the pIC50 (in assay [1]; at Glutamate NMDA receptor) were 5.74 and 6.85, respectively. In the assay with Mus musculus [2] (Mus musculus, read-out: ED50), the ED50 is over 80 mg/kg.
On to `CC1(CC(=O)O)c2ccccc2-c2nc(O)c(O)nc21` (stereo not drawn), for which the pIC50 is 5.34 in assay [1] and 7.68 on Glutamate NMDA receptor. Also, the ED50 with Mus musculus [2] (Mus musculus, read-out: ED50) amounted to 65 mg/kg; with Mus musculus [5], 2.7 mg/kg.
Consider `CC1(CC(=O)O)c2ccc(Cl)cc2-c2nc(O)c(O)nc21` (single isomer, unassigned; (+)), for which the results for the pIC50 (in assay [1]; on Glutamate NMDA receptor) were 6.00 and 7.36, respectively. Further, in the assay on Mus musculus [2], the ED50 is over 80 mg/kg.
